From paper PMC6133080 (European Journal of Drug Metabolism and Pharmacokinetics, 2018)
Read-outs that look alike come from different tables or passages of the source.

Experiments:
[1] = Ketoconazole study: safety and tolerability; format: in vivo, human; settings: for Subjects with abdominal pain upper / Subjects with any AE (s) / Subjects with back pain / Subjects with dizziness / Subjects with dry mouth / Subjects with excoriation / Subjects with fatigue / Subjects with headache / Subjects with nasopharyngitis / Subjects with ocular hyperemia / Subjects with puncture site induration / Subjects with puncture site pain: nintedanib 50 mg single dose, ketoconazole 400 mg once daily for 3 days
Summary of the method: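 Healthy subjects in an open-label 2-way crossover with randomized sequences. The pilot period had 8 subjects and the main period 26 further subjects. Nintedanib 50 mg was given alone and after ketoconazole 400 mg once daily for 3 days (1 h after the last dose in the pilot), with ≥14 days between nintedanib doses. AEs from one drug intake to the next, washout included, were assigned to that treatment period (nintedanib, ketoconazole, or both). Labs, vital signs, 12-lead ECG and physical exam were also recorded.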

[2] = Rifampicin study: safety and tolerability; format: in vivo, human; settings: for Subjects with any AE (s) / Subjects with chromaturia / Subjects with cough / Subjects with dermatitis contact / Subjects with diarrhea / Subjects with dizziness / Subjects with dysphagia / Subjects with eye pain / Subjects with fatigue / Subjects with feces discolored / Subjects with feeling hot / Subjects with flatulence / Subjects with headache / Subjects with influenza / Subjects with laceration / Subjects with nausea / Subjects with night sweats / Subjects with oropharyngeal pain / Subjects with pollakiuria / Subjects with rhinitis / Subjects with vessel puncture site paresthesia: nintedanib 150 mg single dose, rifampicin 600 mg once daily for 7 days
Summary of the method: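 26 healthy subjects in an open-label, two-period, fixed-sequence design. A single oral nintedanib 150 mg dose was given alone, then again the morning after the last oral rifampicin 600 mg once-daily dose (7 days), with ≥14 days between nintedanib doses. AEs within 72 h of each nintedanib dose were assigned to that period. AEs later than 72 h after nintedanib alone and before rifampicin started were counted as washout. Labs, vital signs, 12-lead ECG and physical exam were also assessed.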

[3] = format: in vivo, human
[4] = format: in vivo, human; remark: listed apart in the source
Summary of the method: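 Open-label, fixed-sequence, two-period study in 26 healthy subjects. A single oral 150 mg dose was given alone, then the morning after the last of 7 daily oral 600 mg co-drug doses. Doses were ≥14 days apart. Plasma sampled pre-dose to 72 h and assayed by LC-MS/MS. Cmax observed; AUC by linear-up/log-down trapezoidal rule; log values analysed by ANOVA (treatment fixed, subject random), giving geometric mean ratios with 90% CIs.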

[5] = cited from earlier work
CYP = settings: in vitro; cited from earlier work
esterases = settings: in vitro; cited from earlier work
p-glycoprotein (P-gp) = settings: cited from earlier work
[6] = co-administration with ketoconazole
[7] = test nintedanib 50 mg + ketoconazole 400 mg vs reference nintedanib 50 mg
[8] = co-administration with rifampicin
[9] = test nintedanib 150 mg + rifampicin 600 mg vs reference nintedanib 150 mg
[10] = single dose of nintedanib alone and with ketoconazole
[11] = single dose of nintedanib alone and with rifampicin

Compound: CC(=O)N1CCN(c2ccc(OCC3COC(Cn4ccnc4)(c4ccc(Cl)cc4Cl)O3)cc2)CC1 (centres unmarked) [Ketoconazole]
- Subjects with abdominal pain upper [1]: 1 (2.9) n (%)
- Subjects with any AE (s) [1]: 3 (8.8) n (%)
- Subjects with back pain [1]: 0 n (%)
- Subjects with dizziness [1]: 0 n (%)
- Subjects with dry mouth [1]: 1 (2.9) n (%)
- Subjects with excoriation [1]: 0 n (%)
- Subjects with fatigue [1]: 0 n (%)
- Subjects with headache [1]: 2 (5.9) n (%)
- Subjects with nasopharyngitis [1]: 0 n (%)
- Subjects with ocular hyperemia [1]: 0 n (%)
- Subjects with puncture site induration [1]: 0 n (%)
- Subjects with puncture site pain [1]: 0 n (%)

Compound: CO[C@H]1/C=C/O[C@@]2(C)Oc3c(C)c(O)c4c(O)c(c(/C=N/N5CCN(C)CC5)c(O)c4c3C2=O)NC(=O)/C(C)=C\C=C\[C@H](C)[C@H](O)[C@@H](C)[C@@H](O)[C@@H](C)[C@H](OC(C)=O)[C@@H]1C [Rifampicin]
- Subjects with any AE (s) [2]: 25 (100) n (%)
- Subjects with chromaturia [2]: 25 (100) n (%)
- Subjects with cough [2]: 1 (4.0) n (%)
- Subjects with dermatitis contact [2]: 0 n (%)
- Subjects with diarrhea [2]: 1 (4.0) n (%)
- Subjects with dizziness [2]: 2 (8.0) n (%)
- Subjects with dysphagia [2]: 1 (4.0) n (%)
- Subjects with eye pain [2]: 1 (4.0) n (%)
- Subjects with fatigue [2]: 2 (8.0) n (%)
- Subjects with feces discolored [2]: 3 (12.0) n (%)
- Subjects with feeling hot [2]: 1 (4.0) n (%)
- Subjects with flatulence [2]: 2 (8.0) n (%)
- Subjects with headache [2]: 5 (20.0) n (%)
- Subjects with influenza [2]: 0 n (%)
- Subjects with laceration [2]: 1 (4.0) n (%)
- Subjects with nausea [2]: 1 (4.0) n (%)
- Subjects with night sweats [2]: 1 (4.0) n (%)
- Subjects with oropharyngeal pain [2]: 0 n (%)
- Subjects with pollakiuria [2]: 1 (4.0) n (%)
- Subjects with rhinitis [2]: 1 (4.0) n (%)
- Subjects with vessel puncture site paresthesia [2]: 0 n (%)

Compound: COC(=O)c1ccc2c(c1)NC(=O)/C2=C(\Nc1ccc(N(C)C(=O)CN2CCN(C)CC2)cc1)c1ccccc1 [Nintedanib]
- Effect on tmax and t½ of nintedanib ([3]; co-administration of ketoconazole): unaffected
- Increase in exposure to nintedanib based on AUC [3, 6]: about 1.6 fold
- Increase in exposure to nintedanib based on Cmax [3, 6]: ~1.7 fold
- Tmax ([3]; human, plasma, oral): 3 h
- half-life ([3]; human, plasma, oral): 936 min
- AUC(0-inf) ([3]; human, plasma, po, 50 mg): 38.6 ng·h/mL
- AUC(0-t) ([3]; human, plasma, po, 50 mg): 35.7 ng·h/mL
- Cmax ([3]; human, plasma, po, 50 mg): 4.19 ng/mL
- half-life ([3]; human, plasma, po, 50 mg): 1090 min
- Exposure to nintedanib (AUC0–∞, Cmax, AUC0–tz) higher when co-administered with ketoconazole than alone ([3]; nintedanib 50 mg, ketoconazole 400 mg once daily for 3 days): 1.6–1.7 fold
- Relative bioavailability, GMR (90% CI) of AUC0–tz [3, 7]: 168.1 (155.3–182.0) %
- Relative bioavailability, GMR (90% CI) of AUC0–∞ [3, 7]: 160.5 (148.2–173.7) %
- Relative bioavailability, GMR (90% CI) of Cmax [3, 7]: 179.6 (157.6–204.8) %
- Effect on tmax and t½ of nintedanib ([4]; co-administration of rifampicin): unaffected
- Reduction of exposure to nintedanib based on AUC [4, 8]: about 50%
- Reduction of exposure to nintedanib based on Cmax [4, 8]: ~60%
- Tmax ([4]; human, plasma, oral): 4 h
- half-life ([4]; human, plasma, oral): 1400 min
- AUC(0-inf) ([4]; human, plasma, po, 150 mg): 183 ng·h/mL
- AUC(0-t) ([4]; human, plasma, po, 150 mg): 173 ng·h/mL
- Cmax ([4]; human, plasma, po, 150 mg): 22.1 ng/mL
- half-life ([4]; human, plasma, po, 150 mg): 1350 min
- Relative bioavailability, GMR (90% CI) of AUC0–tz [4, 9]: 50.0 (46.9–53.3) %
- Relative bioavailability, GMR (90% CI) of AUC0–∞ [4, 9]: 50.1 (47.2–53.3) %
- Relative bioavailability, GMR (90% CI) of Cmax [4, 9]: 59.8 (53.8–66.4) %
- Subjects with abdominal pain upper [1]: 0 n (%)
- Subjects with any AE (s) [1]: 8 (25.8) n (%)
- Subjects with back pain [1]: 0 n (%)
- Subjects with dizziness [1]: 1 (3.2) n (%)
- Subjects with dry mouth [1]: 0 n (%)
- Subjects with excoriation [1]: 0 n (%)
- Subjects with fatigue [1]: 1 (3.2) n (%)
- Subjects with headache [1]: 5 (16.1) n (%)
- Subjects with nasopharyngitis [1]: 2 (6.5) n (%)
- Subjects with ocular hyperemia [1]: 1 (3.2) n (%)
- Subjects with puncture site induration [1]: 0 n (%)
- Subjects with puncture site pain [1]: 0 n (%)
- Serious AEs [1, 10]: No serious AEs
- Tolerability [1, 10]: well tolerated
- Subjects with any AE (s) [2]: 5 (19.2) n (%)
- Subjects with chromaturia [2]: 0 n (%)
- Subjects with cough [2]: 0 n (%)
- Subjects with dermatitis contact [2]: 0 n (%)
- Subjects with diarrhea [2]: 5 (19.2) n (%)
- Subjects with dizziness [2]: 0 n (%)
- Subjects with dysphagia [2]: 0 n (%)
- Subjects with eye pain [2]: 0 n (%)
- Subjects with fatigue [2]: 0 n (%)
- Subjects with feces discolored [2]: 0 n (%)
- Subjects with feeling hot [2]: 0 n (%)
- Subjects with flatulence [2]: 0 n (%)
- Subjects with headache [2]: 1 (3.8) n (%)
- Subjects with influenza [2]: 0 n (%)
- Subjects with laceration [2]: 0 n (%)
- Subjects with nausea [2]: 0 n (%)
- Subjects with night sweats [2]: 0 n (%)
- Subjects with oropharyngeal pain [2]: 0 n (%)
- Subjects with pollakiuria [2]: 0 n (%)
- Subjects with rhinitis [2]: 0 n (%)
- Subjects with vessel puncture site paresthesia [2]: 0 n (%)
- Serious AEs [2, 11]: No serious AEs
- Tolerability [2, 11]: well tolerated
- Terminal half-life [5]: 10 to 15 h
- Volume of distribution ([5]; geometric mean): 1050 L
- Percentage absorbed ([5]; nintedanib 100 mg in healthy volunteers, estimated): 23%
- Absolute bioavailability ([5]; nintedanib 100 mg in healthy volunteers): approximately 5%
- Time to maximum plasma concentration ([5]; oral administration): 2 to 4 h
- Time to steady state ([5]; oral dosing): ≤ 7 days
- Share of CYP-dependent metabolism (CYP): about 5%
- Share of ester cleavage (esterases): about 25%
- Substrate for p-glycoprotein (P-gp) (p-glycoprotein (P-gp)): substrate
